Measured values from ChEMBL document CHEMBL2413015, “Synthesis, evaluation and molecular dynamics study of some new 4-aminopyridine semicarbazones as an antiamnesic and cognition enhancing agents” (Bioorg Med Chem, 2013).

Legend:
Rattus norvegicus [1] = experiment: Cognitive enhancing effect in Wistar rat assessed as reversal of learning impairment measured as transfer latency at 10 mg/kg, po for 8 days measured on first day of test by elevated plus maze test (reference value: 70.846 +/- 0.76 seconds); format: functional
Procedure, shortened: (§1)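 Oral dosing at 5 or 10 mg/kg for 8 days, suspended in 0.3% carboxymethyl cellulose; vehicle-treated controls. Transfer latency on elevated plus maze measured on first and second days of exposure (treatment days 7 and 8). Mean ± SEM, n = 6, one-way ANOVA versus vehicle control.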

Rattus norvegicus [2] = experiment: Cognitive enhancing effect in Wistar rat assessed as reversal of learning impairment measured as transfer latency at 5 mg/kg, po for 8 days measured on second day of test by elevated plus maze test (reference value: 66.824 +/- 0.47 seconds); format: functional; procedure, shortened: as §1
Rattus norvegicus [3] = experiment: Cognitive enhancing effect in Charles Foster rat assessed as reversal of scopolamine-induced amnesia measured as transfer latency at 10 mg/kg, po for 8 days administered 1 hr prior to scopolamine-challenge on day 7 measured on day 8 by elevated plus maze test (reference value: 62.17 +/- 0.47 seconds); format: functional
Cholinesterase [4] = target: T1, Cholinesterase (Homo sapiens, UniProt P06276); experiment: Inhibition of human serum BChE using butyrylthiocholine iodide as substrate preincubated for 20 mins prior to substrate addition by Ellman's method
Procedure, shortened: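 Human serum BChE was dissolved in 0.1% gelatine. The final mix held 0.1 M phosphate pH 8.0, DTNB, 0.02 unit/mL enzyme and butyrylthiocholine iodide. Five inhibitor concentrations spanning 20–80% inhibition were preincubated with enzyme for 20 min at 37 °C, then substrate was added. Rate was read at 412 nm over 5 min against an enzyme-free blank. Each point was run in triplicate, and IC50 was read graphically from log concentration–% inhibition curves.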

Acetylcholinesterase [5] = target: T2, Acetylcholinesterase (Electrophorus electricus, UniProt O42275); experiment: Competitive inhibition of electric eel AChE using acetylthiocholine iodide as substrate by Lineweaver-Burk plot analysis
Procedure, shortened: (§2)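 Ellman assay in phosphate buffer pH 8 with a fixed amount of cholinesterase. Thiocholine substrate was varied from below to above, but near, Km, with or without inhibitor. Inhibition type was assigned from Lineweaver–Burk plots.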

Rattus norvegicus [6] = experiment: Activity at AChE in Charles Foster rat hypothalamus assessed as substrate hydrolyzed per mg of protein at 10 mg/kg, po for 8 days by Ellman's method (reference value: 40.50 +/- 0.76 mol/min); format: functional
Rattus norvegicus [7] = experiment: Toxicity in albino rat assessed as change in normal behavioral response upto 100 mg/kg after 30 mins to 48 hrs; format: organism-based; design: dose 100 mg/kg; details: in vivo
Procedure, shortened: (§3)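 Acute toxicity followed OECD guidelines. Nulliparous, non-pregnant female albino rats (120–150 g) were fasted overnight with water ad libitum. Graded oral doses up to 100 mg/kg were given in 0.3% carboxymethyl cellulose. Rats were observed continuously for 30 min, at 2 h and up to 48 h for behavioural or autonomic changes, tremors, convulsions, salivation, diarrhoea, sleep, lacrimation, cardiovascular signs, feeding and mortality.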

Rattus norvegicus [8] = experiment: Cognitive enhancing effect in po dosed Wistar rat assessed as reversal of learning impairment measured as transfer latency administered for 8 days by elevated plus maze test; format: functional, organism-based; procedure, shortened: as §1
Rattus norvegicus [9] = experiment: Cognitive enhancing effect in Wistar rat assessed as reversal of learning impairment measured as transfer latency at 10 mg/kg, po for 8 days measured on second day of test by elevated plus maze test (reference value: 66.824 +/- 0.47 seconds); format: functional; procedure, shortened: as §1
Rattus norvegicus [10] = experiment: Activity at AChE in Charles Foster rat prefrontal cortex assessed as substrate hydrolyzed per mg of protein at 5 mg/kg, po for 8 days by Ellman's method (reference value: 45.83 +/- 0.94 mol/min); format: functional
[11] = Selectivity ratio of IC50 for human serum BChE to IC50 for electric eel AChE
Procedure, shortened: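 Ratio of IC50 (BChE) to IC50 (AChE). Both came from Ellman assays at 0.1 M phosphate pH 8.0 and 0.02 unit/mL enzyme: AChE (stock in phosphate buffer) with acetylthiocholine, human serum BChE (stock in 0.1% gelatine) with butyrylthiocholine.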

Rattus norvegicus [12] = experiment: Cognitive enhancing effect in Charles Foster rat assessed as reversal of scopolamine-induced amnesia measured as transfer latency at 10 mg/kg, po for 8 days administered 1 hr prior to scopolamine-challenge on day 7 measured on same day by elevated plus maze test (reference value: 67.83 +/- 0.94 seconds); format: functional
Acetylcholinesterase [13] = target: T2, Acetylcholinesterase; experiment: Inhibition of electric eel AChE using acetylthiocholine iodide as substrate preincubated for 20 mins prior to substrate addition by Ellman's method
Rattus norvegicus [14] = experiment: Activity at AChE in Charles Foster rat hippocampus assessed as substrate hydrolyzed per mg of protein at 10 mg/kg, po for 8 days by Ellman's method (reference value: 47.50 +/- 0.84 mol/min); format: functional
Rattus norvegicus [15] = experiment: Cognitive enhancing effect in Charles Foster rat assessed as reversal of scopolamine-induced amnesia measured as transfer latency at 5 mg/kg, po for 8 days administered 1 hr prior to scopolamine-challenge on day 7 measured on same day by elevated plus maze test (reference value: 67.83 +/- 0.94 seconds); format: functional
Rattus norvegicus [16] = experiment: Toxicity in albino rat assessed as mortality upto 100 mg/kg after 30 mins to 48 hrs; format: organism-based; design: dose 100 mg/kg; details: in vivo; procedure, shortened: as §3
Rattus norvegicus [17] = experiment: Cognitive enhancing effect in Charles Foster rat assessed as reversal of scopolamine-induced amnesia measured as transfer latency at 5 mg/kg, po for 8 days administered 1 hr prior to scopolamine-challenge on day 7 measured on day 8 by elevated plus maze test (reference value: 62.17 +/- 0.47 seconds); format: functional
Rattus norvegicus [18] = experiment: Cognitive enhancing effect in Wistar rat assessed as reversal of learning impairment measured as transfer latency at 5 mg/kg, po for 8 days measured on first day of test by elevated plus maze test (reference value: 70.846 +/- 0.76 seconds); format: functional; procedure, shortened: as §1
Rattus norvegicus [19] = experiment: Activity at AChE in Charles Foster rat prefrontal cortex assessed as substrate hydrolyzed per mg of protein at 10 mg/kg, po for 8 days by Ellman's method (reference value: 45.83 +/- 0.94 mol/min); format: functional
Cholinesterase [20] = target: T1, Cholinesterase; experiment: Competitive inhibition of human serum BChE using butyrylthiocholine iodide as substrate by Lineweaver-Burk plot analysis; procedure, shortened: as §2
Rattus norvegicus [21] = experiment: Activity at AChE in Charles Foster rat hippocampus assessed as substrate hydrolyzed per mg of protein at 5 mg/kg, po for 8 days by Ellman's method (reference value: 47.50 +/- 0.84 mol/min); format: functional
Rattus norvegicus [22] = experiment: Activity at AChE in Charles Foster rat hypothalamus assessed as substrate hydrolyzed per mg of protein at 5 mg/kg, po for 8 days by Ellman's method (reference value: 40.50 +/- 0.76 mol/min); format: functional

T2 sequence (O42275 whole entry): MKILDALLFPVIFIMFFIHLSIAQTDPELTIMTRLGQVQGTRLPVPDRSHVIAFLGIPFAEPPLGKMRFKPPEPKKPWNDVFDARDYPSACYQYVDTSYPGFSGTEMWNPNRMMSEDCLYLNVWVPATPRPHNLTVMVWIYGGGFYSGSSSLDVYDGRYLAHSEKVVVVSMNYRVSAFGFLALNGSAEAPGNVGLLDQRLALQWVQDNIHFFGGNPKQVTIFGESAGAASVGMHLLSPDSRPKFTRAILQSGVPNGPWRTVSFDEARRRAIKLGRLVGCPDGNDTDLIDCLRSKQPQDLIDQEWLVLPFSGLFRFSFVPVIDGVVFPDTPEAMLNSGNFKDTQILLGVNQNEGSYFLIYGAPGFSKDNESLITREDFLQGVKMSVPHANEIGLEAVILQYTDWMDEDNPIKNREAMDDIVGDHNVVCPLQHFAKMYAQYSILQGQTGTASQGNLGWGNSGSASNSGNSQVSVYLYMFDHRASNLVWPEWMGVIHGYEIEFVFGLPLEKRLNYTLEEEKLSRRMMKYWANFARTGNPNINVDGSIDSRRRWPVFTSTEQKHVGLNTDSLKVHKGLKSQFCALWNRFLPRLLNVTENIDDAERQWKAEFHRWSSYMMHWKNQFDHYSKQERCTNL
T1 sequence (P06276 whole entry): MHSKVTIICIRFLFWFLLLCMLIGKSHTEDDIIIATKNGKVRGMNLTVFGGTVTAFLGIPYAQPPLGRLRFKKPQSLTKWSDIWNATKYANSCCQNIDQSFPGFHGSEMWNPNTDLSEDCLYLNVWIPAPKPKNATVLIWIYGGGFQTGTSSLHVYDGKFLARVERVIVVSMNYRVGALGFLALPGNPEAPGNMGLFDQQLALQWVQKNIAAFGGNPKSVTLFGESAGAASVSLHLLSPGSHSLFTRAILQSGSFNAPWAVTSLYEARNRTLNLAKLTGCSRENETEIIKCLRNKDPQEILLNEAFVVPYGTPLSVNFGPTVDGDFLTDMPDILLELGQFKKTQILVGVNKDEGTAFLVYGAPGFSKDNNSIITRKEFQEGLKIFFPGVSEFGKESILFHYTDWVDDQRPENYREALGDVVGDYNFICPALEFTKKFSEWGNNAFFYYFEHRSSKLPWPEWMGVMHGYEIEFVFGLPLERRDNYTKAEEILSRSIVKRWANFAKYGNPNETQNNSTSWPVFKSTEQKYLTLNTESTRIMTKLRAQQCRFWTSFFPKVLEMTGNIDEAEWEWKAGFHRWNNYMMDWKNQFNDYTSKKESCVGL

SMILES: COc1ccc(/C=N/NC(=O)Nc2ccncc2)cc1
- Time (Rattus norvegicus [1]): 56.33 s
- Time (Rattus norvegicus [2]): 50.5 s
- Time (Rattus norvegicus [3]): 63.33 s
- IC50 (Cholinesterase [4]): 786 µM
- Ki (Acetylcholinesterase [5]): 35.5 µM
- Activity (Rattus norvegicus [6]): 36.83 mol/min
- Activity (Rattus norvegicus [7]): Non-toxic
- Activity (Rattus norvegicus [8]): Dose-dependent effect
- Time (Rattus norvegicus [9]): 48.67 s
- Activity (Rattus norvegicus [10]): 39.5 mol/min
- Ratio IC50 [11]: 16.3
- Time (Rattus norvegicus [12]): 67.83 s
- IC50 (Acetylcholinesterase [13]; read-out: IC50): 48.3 µM
- IC50 (Acetylcholinesterase [13]; read-out: pIC50 (converted)): 49 µM
- Activity (Rattus norvegicus [14]): 37.5 mol/min
- Time (Rattus norvegicus [15]): 70.17 s
- Activity (Rattus norvegicus [16]): Non-toxic
- Time (Rattus norvegicus [17]): 65.83 s
- Time (Rattus norvegicus [18]): 56.17 s
- Activity (Rattus norvegicus [19]): 37.83 mol/min
- Ki (Cholinesterase [20]): 624 µM
- Activity (Rattus norvegicus [21]): 40.33 mol/min
- Activity (Rattus norvegicus [22]): 35.17 mol/min

SMILES: COc1ccc(/C=N/NC(=O)Nc2ccncc2)cc1OC
- Time (Rattus norvegicus [1]): 49.33 s
- Time (Rattus norvegicus [2]): 44.5 s
- Time (Rattus norvegicus [3]): 57.17 s
- IC50 (Cholinesterase [4]): 426 µM
- Ki (Acetylcholinesterase [5]): 10.3 µM
- Activity (Rattus norvegicus [6]): 33.17 mol/min
- Activity (Rattus norvegicus [7]): Non-toxic
- Activity (Rattus norvegicus [8]): Dose-dependent effect
- Time (Rattus norvegicus [9]): 40.5 s
- Activity (Rattus norvegicus [10]): 36.87 mol/min
- Ratio IC50 [11]: 33.6
- Time (Rattus norvegicus [12]): 64.83 s
- IC50 (Acetylcholinesterase [13]; read-out: IC50): 12.7 µM
- Activity (Rattus norvegicus [14]): 35.83 mol/min
- Time (Rattus norvegicus [15]): 67.17 s
- Activity (Rattus norvegicus [16]): Non-toxic
- Time (Rattus norvegicus [17]): 62.17 s
- Time (Rattus norvegicus [18]): 52.17 s
- Activity (Rattus norvegicus [19]): 35.17 mol/min
- Ki (Cholinesterase [20]): 283 µM
- Activity (Rattus norvegicus [21]): 38.17 mol/min
- Activity (Rattus norvegicus [22]): 35.33 mol/min

SMILES: COc1cc2c(cc1OC)C(=O)C(CC1CCN(Cc3ccccc3)CC1)C2 (stereo not given) [DONEPEZIL]
- Time (Rattus norvegicus [1]): 43.17 s
- Time (Rattus norvegicus [2]): 39.1 s
- Time (Rattus norvegicus [3]): 53.86 s
- Activity (Rattus norvegicus [6]): 26.82 mol/min
- Activity (Rattus norvegicus [8]): Dose-dependent effect
- Time (Rattus norvegicus [9]): 37.67 s
- Activity (Rattus norvegicus [10]): 31.25 mol/min
- Time (Rattus norvegicus [12]): 61.25 s
- Activity (Rattus norvegicus [14]): 30.86 mol/min
- Time (Rattus norvegicus [15]): 64.2 s
- Time (Rattus norvegicus [17]): 55.42 s
- Time (Rattus norvegicus [18]): 45.14 s
- Activity (Rattus norvegicus [19]): 28.24 mol/min
- Activity (Rattus norvegicus [21]): 32.38 mol/min
- Activity (Rattus norvegicus [22]): 28.54 mol/min

SMILES: NNC(=O)Nc1ccncc1
- Time (Rattus norvegicus [1]): 64 s
- Time (Rattus norvegicus [2]): 60.5 s
- Time (Rattus norvegicus [3]): 69.83 s
- IC50 (Cholinesterase [4]): > 1000 µM
- Activity (Rattus norvegicus [6]): 37.17 mol/min
- Activity (Rattus norvegicus [7]): Non-toxic
- Activity (Rattus norvegicus [8]): Dose-dependent effect
- Time (Rattus norvegicus [9]): 59.33 s
- Activity (Rattus norvegicus [10]): 42.33 mol/min
- Time (Rattus norvegicus [12]): 75.5 s
- IC50 (Acetylcholinesterase [13]; read-out: IC50): 211 µM
- Activity (Rattus norvegicus [14]): 43.67 mol/min
- Time (Rattus norvegicus [15]): 78 s
- Activity (Rattus norvegicus [16]): Non-toxic
- Time (Rattus norvegicus [17]): 71.83 s
- Time (Rattus norvegicus [18]): 65 s
- Activity (Rattus norvegicus [19]): 42.17 mol/min
- Activity (Rattus norvegicus [21]): 44.5 mol/min
- Activity (Rattus norvegicus [22]): 37.47 mol/min

SMILES: O=C(N/N=C/c1ccccc1)Nc1ccncc1
- Time (Rattus norvegicus [1]): 58.33 s
- Time (Rattus norvegicus [2]): 53.33 s
- Time (Rattus norvegicus [3]): 66.17 s
- IC50 (Cholinesterase [4]): 845 µM
- Ki (Acetylcholinesterase [5]): 88.6 µM
- Activity (Rattus norvegicus [6]): 35.83 mol/min
- Activity (Rattus norvegicus [7]): Non-toxic
- Activity (Rattus norvegicus [8]): Dose-dependent effect
- Time (Rattus norvegicus [9]): 51 s
- Activity (Rattus norvegicus [10]): 42.03 mol/min
- Ratio IC50 [11]: 10.3
- Time (Rattus norvegicus [12]): 70.33 s
- IC50 (Acetylcholinesterase [13]; read-out: IC50): 82.3 µM
- Activity (Rattus norvegicus [14]): 41 mol/min
- Time (Rattus norvegicus [15]): 74.17 s
- Activity (Rattus norvegicus [16]): Non-toxic
- Time (Rattus norvegicus [17]): 69.33 s
- Time (Rattus norvegicus [18]): 59.17 s
- Activity (Rattus norvegicus [19]): 40.5 mol/min
- Ki (Cholinesterase [20]): 685 µM
- Activity (Rattus norvegicus [21]): 42.33 mol/min
- Activity (Rattus norvegicus [22]): 36.5 mol/min

SMILES: NC(=O)Nc1ccncc1
- Time (Rattus norvegicus [1]): 65.12 s
- Time (Rattus norvegicus [2]): 61.25 s
- Time (Rattus norvegicus [3]): 73 s
- IC50 (Cholinesterase [4]): > 1000 µM
- Activity (Rattus norvegicus [6]): 37.33 mol/min
- Activity (Rattus norvegicus [7]): Non-toxic
- Activity (Rattus norvegicus [8]): Dose-dependent effect
- Time (Rattus norvegicus [9]): 60.17 s
- Activity (Rattus norvegicus [10]): 43 mol/min
- Time (Rattus norvegicus [12]): 77.83 s
- IC50 (Acetylcholinesterase [13]; read-out: IC50): 274 µM
- Activity (Rattus norvegicus [14]): 44.17 mol/min
- Time (Rattus norvegicus [15]): 80.83 s
- Activity (Rattus norvegicus [16]): Non-toxic
- Time (Rattus norvegicus [17]): 75 s
- Time (Rattus norvegicus [18]): 66.2 s
- Activity (Rattus norvegicus [19]): 42.5 mol/min
- Activity (Rattus norvegicus [21]): 44.5 mol/min
- Activity (Rattus norvegicus [22]): 37.5 mol/min
